Only some compounds are listed: those with a hit (about 2.3% of all), similar ones and a draw of the others.
TWEAK-Fn14 inh – inhibitors of TWEAK-Fn14 signaling, primary screen, luciferase reporter cells, uHTS. inhibition, % at 10 µM. TWEAK-stimulated Fn14 reporter cells, luciferase luminescence, 8 h. AID 1159606, 2016. 2% of 360,000 active; in the data active means inhibition above about 50%
TROY signal inh – inhibitors of TROY-driven NF-kB signaling, primary screen, Q293 LMP1-TROYcd cells, NF-kB luciferase, uHTS; AID 1347056, 2019; inhibition, % at 10 µM; 0.98% of 360,000 active; Q293 LMP1-TROYcd NF-kB luciferase reporter, 4 h;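 active means compounds whose plate-normalised and pattern-corrected inhibition of the luciferase reporter signal at the single screening dose is 50% or more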
FN deposit inh – inhibitors of fibronectin matrix deposition, primary screen, AH1F cells, Alexa488-fibronectin fluorescence, plate reader | AH1F fibroblasts, overnight | inhibition, % at 12.6 µM | 0.086% of 350,000 active;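 active means mean inhibition across replicates of 30% or more, regardless of how many single replicates reach that level; inconclusive means mean under 30% yet at least half of replicates reach 30%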;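 further: positive control wells lacked labelled fibronectin entirely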
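test system = AH1F fibroblasts assembling fluorescent fibronectin matrix | quantity = 10000 AH1F cells per well | buffer or medium = DMEM plus 2% serum, read in PBS | doses = single dose, pinned | incubation = 1 h cell attachment, overnight exposure to compound and label | detection = fluorescence at 485 nm excitation, 525 nm emission | read-out basis = inhibition from reduced deposited-fibronectin fluorescence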
LGR2 antag – inhibitors of bursicon-induced LGR2 CRE-luciferase signal, primary screen, cell-based, HEK293, CRE-luciferase reporter, bursicon stimulation. 0.35% of 380,000 active. inhibition, % at 9.99 µM. bursicon-stimulated, 4 h. Drosophila bursicon receptor LGR2 (rickets);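 active means drop in luminescence signal, shown as inhibition above about 50% in the replicate tests, limit read from the data, passing the limit was not always enough; inconclusive means probably only some replicates passing the limit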;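 further: agonist challenge used bursicon conditioned medium at about half maximal strength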
EWS-Fli block – EWS/Fli-driven NR0B1 reporter inhibitors, primary screen, A673 cells, NR0B1 luciferase, luminescence, MLPCN library. viability-normalised. inhibition, % at 12.6 µM. 0.67% of 350,000 active;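 active means mean inhibition of at least 50% after viability correction, with every replicate also passing that limit; inconclusive means mean reaches 50% but only one of two replicates passes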;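 further: firefly luciferase signal divided by Alamar Blue viability fluorescence both relative to DMSO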
Xi reactivation – activators of inactive X chromosome reactivation, primary screen, imaging, XiGFP fibroblasts, GFP high-content imaging, set 2. XiGFP mouse fibroblasts, % GFP-positive cells imaging, 3 d; cells co-treated with 5-aza-dC sensitizer; scaled so ellipticine positive control = 100%. activation, % at 7.58 µM. 0.055% of 360,000 active;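 active means mean normalized replicate activation at least 10% and every replicate at or above 10%; inconclusive means only one of the two criteria met; inactive means mean below 10% and not all replicates reach 10%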;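 further: 0% = median of on-plate neutral control wells and 100% = ellipticine 6 µM median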
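Assay system: SV40-immortalized XiGFP fibroblast cells, line 68-5-11; buffer or medium: DMEM plus 5-aza-dC sensitizer; compound: one concentration, pinned; timing: compounds 3 days, fix/stain 15 min at room temperature; benchmarks: positive control ellipticine, 6 µM final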
* marks the source's active call; other numbers are inactive results; ? = inconclusive; . = not tested or not shown.

SMILES	TWEAK-Fn14 inh	TROY signal inh	FN deposit inh	LGR2 antag	EWS-Fli block	Xi reactivation
CCC(COC(=O)NC)NC(=O)Oc1cccc(C)c1 (stereo not given)	33	7	.	-3	.	.
COC(=O)C1=C(C(=O)OC)SC2(S1)C(C(=O)OC)=C(C(=O)OC)Sc1c2ssc1=O	59*	5	.	-32	45	0
C[C@@H]([C@@H](O)c1ccccc1)N(C)C(=O)Cc1ccccc1	8	-25	-3	7	-11	0
CCN1CCN(CC(c2ccccc2)c2ccccc2)CC1	7	15	2	-6	14	0
C/C=C/c1ccc(C2[C@@H]3CN(C(=O)c4cnccn4)C[C@H]2N3)cc1 (stereo not given in full)	.	.	4	-20	15	0
CCn1c(O)c(C=Nc2ccc(S(N)(=O)=O)cc2)c(=O)[nH]c1=S	21	52*	6	-7	.	0
C[C@@H]1CN([C@@H](C)CO)C(=O)c2c(c3ccccc3n2C)-c2ccccc2CO[C@H]1CN(C)C(=O)Oc1ccccc1	.	.	-2	3	4	0
CN1C(=O)C(C2c3ccccc3C(=O)N2Cc2ccc([N+](=O)[O-])cc2)C(=O)N(C)C1=O (stereo not given)	10	-22	3	.	.	.
CC12CCC(O)CC1CCC1C2CCC2(C)C(C3=CC(=O)OC3)C(O)CC12O (stereo not given)	53*	37	-4	77*	36	0
C#CCOc1cc(C2C3=C(COC3=O)Nc3cc4c(cc32)OCO4)ccc1OC (stereo not given)	0	13	-9	-31	63*	0
COc1cc(C2c3cc4c(cc3CC3COC(=O)C32)OCO4)cc(OC)c1OC (stereo not given)	-2	3	.	-2	57*	.
O=C(Cc1ccccn1)N1CCCCN2[C@@H](CO)[C@@H](c3ccc(Br)cc3)[C@@H]2C1	.	.	.	-32	-2	1
CCC1CN2CCc3cc(OC)c(OC)cc3C2CC1CC1NCCc2c1[nH]c1ccc(O)cc21 (stereo not given)	99*	85*	12	100*	29	0
CNc1cc(Cl)c2nonc2c1[N+](=O)[O-]	-2	89*	49*	104*	31	3
O=C(Cc1ccccn1)N1CC2(C1)[C@H](c1ccccc1)[C@@H](CO)N2Cc1ccccn1	.	.	.	-20	1	0
Cc1nc2c(=O)n(C)c(=O)nc-2n(C)n1	102*	86*	.	.	.	.
COC(=O)[C@@H]1[C@@H](CO)[C@@H]2Cn3c(ccc(C4=CCCC4)c3=O)[C@H]1N2CC1CCCCC1	.	.	.	-8	1	1
O=C(Cc1ccccc1)N1CCCCN2[C@H](CO)[C@H](c3ccc(C#CC4(O)CCCC4)cc3)[C@@H]2C1	.	.	.	-1	8	0
Nc1ccc(C2(c3ccc(N)cc3)c3ccccc3-c3ccccc32)cc1	83*	28	2	12	4	0
CCN(CCCl)c1cc(CN(C)C)cc(NC(=O)c2ccc(C(=O)Nc3cc(CN(C)C)cc(N(CC)CCCl)c3)cc2)c1	99*	54*	5	95*	60*	0
COc1ccc(CCNCc2sccc2C)cc1OC	77*	11	.	17	-4	0
CC=Cc1ccc2n(c1=O)C[C@H]1[C@H](CO)[C@@H](C(=O)OC)[C@@H]2N1CC1CCOCC1 (mixture of isomers)	.	.	.	-9	-1	0
CC1CCOC(=O)C=CC=CC(=O)OC2CC3OC4C5OC5(C)C(O)CC4(COC(=O)C1O)C2(C)C31CO1 (stereo not given)	103*	86*	6	104*	22	0
CN1C(=O)/C(=C/C=C/c2ccco2)C(=O)NC1=S	20	14	4	1	2	0
O=C(Nc1ccccc1)c1cccn(Cc2ccccc2)c1=O	8	-40	2	-101	-61	0
SMILES	TWEAK-Fn14 inh	TROY signal inh	FN deposit inh	LGR2 antag	EWS-Fli block	Xi reactivation
O=c1[nH]c2ccccc2n1C1CCN(C(CCc2ccccc2)c2nnnn2Cc2ccccc2)CC1 (stereo not given)	94*	71*	41*	99*	24	1
O=C(c1ccccc1)C(CN1CCCC1)c1ccccc1 (stereo not given)	71*	11	18	?	.	1
Cc1ccc(OC(=O)N(C)C[C@@H]2OCc3ccccc3-c3c(n(C)c4ccccc34)C(=O)N([C@@H](C)CO)C[C@H]2C)cc1	.	.	1	33	24	0
OC[C@@H]1[C@@H]2c3ccccc3NC[C@@H]2N1Cc1cccnc1	.	.	14	8	6	0
Cc1cc(C)cc(N2C(=O)NC(=O)/C(=C/c3cccn3-c3ccc(Cl)cc3)C2=O)c1	104*	69*	-5	?	32	0
C=C1C(=O)O[C@@H]2C[C@@H](C)[C@@H]3C=CC(=O)[C@@]3(C)[C@@H](OC(=O)CC(=O)O[C@H]3[C@@H]4C(=C)C(=O)O[C@@H]4C[C@@H](C)[C@@H]4C=CC(=O)[C@]43C)[C@H]12	105*	89*	28	.	55*	1
COc1ccccc1CN1[C@H](CO)[C@H](c2ccccc2)C12CN(C(=O)Cc1ccccc1)C2	.	.	11	5	-2	0
O=C1NC(=O)C(=Cc2cccc(OCCOc3ccccc3)c2)C(=O)N1	-10	-12	2	-45	-32	0
C=C1C(=O)OC2CC(C)C3C=CC(=O)C3(C)C(O)C12 (stereo not given)	102*	26	.	.	.	.
C=C1C(=O)[C@@]23C[C@H]4[C@@H]5[C@@]6(C)CCC[C@@]57[C@@H]2[C@@H](O)[C@@H]1C[C@H]3[C@H]7N4C6	50	16	.	59*	42	.
COc1ccc(Cn2c(N)c(C(=O)NCc3ccco3)c3nc4ccccc4nc32)cc1OC	19	67*	.	.	.	.
CCOC(=O)[C@@H]1[C@@H]2NC(=S)N(C)[C@@]1(COCc1ccc(OC)cc1)Oc1ccccc12	.	.	.	.	-10	.
